In PMC10132129 (RSC Advances, 2023):
Structures can show the parent of a compound that is named as a salt. Marks after values point to notes of the source that are not given here. Each block holds one compound with its values, some of them ahead of it.

Tests used:
[1] = system: streptozotocin-induced diabetic male rats; assay: Body weight and relative reproductive organ weight in diabetic rats; format: in vivo, albino rats; details: 5 mg kg^−1 b.w
Summary of the method: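 Male albino rats (190–200 g), fasted overnight, given STZ 55 mg kg−1 ip with 5% glucose to drink; FPG >250 mg dL−1 at 72 h defined diabetes. Body weight recorded weeks 0, 5, 9. Organs weighed post-mortem; relative weight = organ/body weight × 100.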

[2] = system: streptozotocin-induced diabetic male rats; assay: Serum biochemical estimation in diabetic rats; format: in vivo, albino rats; details: for Fasting plasma glucose / Fasting plasma glucose % reduced / Serum insulin / Serum insulin % increased: 5 mg kg^−1 b.w
Summary of the method: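 STZ-diabetic male rats (55 mg kg−1 ip; FPG >250 mg dL−1) dosed orally 9 weeks in 0.5% Na-CMC; n = 6. Fasting retro-orbital blood taken under diethyl ether at weeks 0, 5, 9; serum spun 3500 rpm, 15 min. FPG by glucometer; ALT, AST, ALP, creatinine by commercial kits. Mean ± SD; one-way ANOVA with Tukey test.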

[3] = system: streptozotocin-induced diabetic male rats; assay: Copulatory; format: in vivo, albino rats; details: 5 mg kg^−1 b.w; day 63
Summary of the method: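 STZ-diabetic males dosed orally for 9 weeks; tested on day 63. Females were ovariectomized and primed sc with 3-benzoyloxy-17b-estrol 48 h before and progesterone 500 μg 4 h before testing. Males adapted 10 min under dim red light, then paired 1:1. Mount, intromission and ejaculation latencies/frequencies and post-ejaculatory interval recorded; n = 6.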

[4] = system: streptozotocin-induced diabetic male rats; assay: Mating test; format: in vivo, albino rats; details: 5 mg kg^−1 b.w
Summary of the method: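 In week 8, each treated diabetic male was housed 5 days with two virgin females. Daily vaginal smears checked for sperm. Sperm-positive females were kept 10 days, then euthanised (diethyl ether overdose) to count fetuses and corpora lutea. Mating success = females mated / females paired; male fertility = fetuses / corpora lutea.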

[5] = system: streptozotocin-induced diabetic male rats; assay: Epididymal sperm characteristics; format: in vivo, albino rats; details: 5 mg kg^−1 b.w, 9 weeks
Summary of the method: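 After 9 weeks' oral dosing of STZ-diabetic rats, cauda epididymal semen was diluted with normal saline in a red-cell pipette (0.5 to 101 mark). Count in Neubauer chamber at ×40, expressed as million cells per mL. Viability by eosin–nigrosin mixed 1:1 for 5 min, ~200 cells scored; unstained cells counted as live. Smears air-dried for morphology; n = 6.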

[6] = system: streptozotocin-induced diabetic male rats; assay: Histopathological examination of testes; format: in vivo, albino rats; details: 9 weeks
Summary of the method: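 Testes from 9-week-dosed diabetic rats fixed in 10% formalin, paraffin-embedded, cut at 5 μm and H&E-stained; examined at ×400. Tubule diameter and epithelial height measured on 20 near-circular seminiferous tubule cross-sections from three slides (lower, middle, upper testis). n = 6; mean ± SD.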

human PDE5A = human PDE5A (Homo sapiens, UniProt O76074); assay: In vitro PDE5 inhibitory activity; format: biochemical; details: read-out: % Inhibition of PDE5
[7] = ABTS^+· radical scavenging assay; format: biochemical; details: read-out: IC50 against ABTS^+· free radical
Summary of the method: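 Radical-scavenging assay: test compound at 25–100 μg mL−1 mixed with ABTS+· solution and incubated 37 °C, 6 min. Absorbance read at 750 nm against blank. Ascorbic acid was the standard. Triplicate runs; IC50 reported.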

[8] = 9 weeks treatment, vs diabetic control

inhibition at 2.5 µg/mL (human PDE5A): 48.1 ± 1.48% | inhibition at 5 µg/mL (human PDE5A): 67.8 ± 1.21% | inhibition at 7.5 µg/mL (human PDE5A): 84.1 ± 0.86% | inhibition at 10 µg/mL (human PDE5A): 97.3 ± 1.64%
Structure (SMILES): CCCc1nn(C)c2c(=O)[nH]c(-c3cc(S(=O)(=O)N4CCN(C)CC4)ccc3OCC)nc12 [Sildenafil citrate]
Body weight ([1]; 9 weeks): 179.50 ± 5.05 g | Body weight % changed ([1]; 9 weeks): −10.32 ± 3.18% | Body weight ([1]; 0 week): 200.33 ± 6.68 g | Body weight ([1]; 5 weeks): 170.83 ± 6.79 g | Body weight % changed ([1]; 5 weeks): −14.69 ± 3.27% | Fasting plasma glucose ([2]; 9 weeks): 190.67 ± 5.79 mg/dL | Fasting plasma glucose % reduced ([2]; 9 weeks): 45.28 ± 2.37% | Serum insulin ([2]; 9 weeks): 6.82 ± 0.14 mIU L^−1 | Serum insulin % increased ([2]; 9 weeks): 99.58 ± 9.18% | Fasting plasma glucose ([2]; 0 week): 348.67 ± 6.80^c mg dL^−1 | Serum insulin ([2]; 0 week): 3.43 ± 021^c mIU L^−1 | Fasting plasma glucose ([2]; 5 weeks): 219.17 ± 5.38 mg/dL | Fasting plasma glucose % reduced ([2]; 5 weeks): 37.12 ± 2.15% | Serum insulin ([2]; 5 weeks): 6.00 ± 0.29 mIU L^−1 | Serum insulin % increased ([2]; 5 weeks): 75.37 ± 3.54% | Creatinine (Cr) level [2, 8]: remarkable reduction | Total bilirubin (TBIL) level [2, 8]: remarkable reduction | Total protein (TP) level [2, 8]: significant recovery | Urea (U) level [2, 8]: remarkable reduction | Ejaculatory latency [3]: 948.83 ± 32.29^a sec | Intromission frequency [3]: 8.20 ± 0.55^by no. | Intromission latency [3]: 805.33 ± 23.84^bx sec | Mount frequency [3]: 578.50 ± 38.01^cy sec | Mount latency [3]: 539.67 ± 27.06^x sec | Post ejaculatory interval [3]: 1311.67 ± 95.19 s | Male fertility [4]: 83.85 ± 3.98^z % | Mating success [4]: 83.34% | No. of corpora lutea/rat [4]: 12.40 ± 0.52 | No. of fetuses/rat [4]: 10.40 ± 0.70^z | No. of females mated ([4]; of 12 females paired): 10 | No. of females pregnant ([4]; of 12 females paired): 10 | Detached head from sperm [5]: 9.67 ± 2.73^z % | Sperm abnormalities [5]: 9.83 ± 0.75^ay % | Sperm count [5]: 56.69 ± 1.37 million cells per mL | Sperm count % reduced [5]: 24.24 ± 3.66% | Sperm motility [5]: 68.67 ± 3.14^by % | Sperm viability [5]: 68.17 ± 2.56^cz % | Height of seminiferous epithelium ([6]; 5 mg kg^−1 b.w): 70.60 ± 3.10^z μm | Mean seminiferous tubule diameter ([6]; 5 mg kg^−1 b.w): 217.00 ± 15.14^y μm | Mean Johnson's score ([6]; 5 mg kg^−1 b.w, range 1–10): 9.30 ± 0.48^z | Testicular histology (H&E) ([6]; oral treatment): marked development in the testicular structure

IC50 [7]: 169 ± 12.9 µM
Structure (SMILES): O=C1O[C@H]([C@@H](O)CO)C(O)=C1O [ascorbic acid]
